Measurements as given in ChEMBL document CHEMBL1914423, “New imidazo[2,1-b]thiazole derivatives: synthesis, in vitro anticancer evaluation, and in silico studies” (Eur J Med Chem, 2011).

Columns and labels:
Assay type in all cases: functional
NCI-H23 = test: Anticancer activity against human NCI-H23 cells after 48 hrs by SRB assay; conditions: NCI-H23, 48 h
KM12 = test: Anticancer activity against human KM12 cells after 48 hrs by SRB assay; conditions: KM12, 48 h
Procedure, shortened: (§1)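 NCI five-dose screen. Cells in RPMI 1640 with 5% FBS and 2 mM L-glutamine, seeded at 5000–40,000 cells/well according to doubling time, then pre-incubated 24 h at 37 °C in 5% CO2. Drugs dissolved in DMSO, five concentrations by 10-fold or 1/2-log dilution. Cells fixed with TCA, SRB-stained, A515 read. IC50 solved from [(Ti−Tz)/(C−Tz)]×100 = 50.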

DU-145 = test: Anticancer activity against human DU145 cells after 48 hrs by SRB assay; conditions: DU-145, 48 h; procedure, shortened: as §1
LOX IMVI = test: Anticancer activity against human LOXIMVI cells after 48 hrs by SRB assay; procedure, shortened: as §1
SF-295 = test: Anticancer activity against human SF295 cells after 48 hrs by SRB assay; conditions: SF-295, 48 h
MDA-MB-435 = test: Anticancer activity against human MDA-MB-435 cells after 48 hrs by SRB assay; conditions: MDA-MB-435, 48 h; procedure, shortened: as §1
Malme-3M = test: Anticancer activity against human MALME-3M cells after 48 hrs by SRB assay; procedure, shortened: as §1
SK-MEL-5 = test: Anticancer activity against human SK-MEL-5 cells after 48 hrs by SRB assay; conditions: SK-MEL-5, 48 h
HCT-15 = test: Anticancer activity against human HCT15 cells after 48 hrs by SRB assay; conditions: HCT-15, 48 h; procedure, shortened: as §1
CCRF-CEM = test: Anticancer activity against human CCRF-CEM cells after 48 hrs by SRB assay; procedure, shortened: as §1
HOP-62 = test: Anticancer activity against human HOP62 cells after 48 hrs by SRB assay; conditions: HOP-62, 48 h; procedure, shortened: as §1
[1] = Anticancer activity against human Hs 578T cells after 48 hrs by SRB assay; procedure, shortened: as §1
NCI/ADR-RES = test: Anticancer activity against human NCI/ADR-RES cells after 48 hrs by SRB assay
CAKI-1 = test: Anticancer activity against human Caki1 cells after 48 hrs by SRB assay; conditions: CAKI-1, 48 h; procedure, shortened: as §1
SF-268 = test: Anticancer activity against human SF268 cells after 48 hrs by SRB assay; conditions: SF-268, 48 h
M14 = test: Anticancer activity against human M14 cells after 48 hrs by SRB assay; conditions: M14, 48 h; procedure, shortened: as §1
SN12C = test: Anticancer activity against human SN12C cells after 48 hrs by SRB assay
SR = test: Anticancer activity against human SR cells after 48 hrs by SRB assay
Procedure, shortened: (§2)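 NCI-60 five-dose mode: cells in RPMI 1640 with 5% FBS and 2 mM glutamine, plated at 5000–40,000 cells/well, and preincubated 24 h, with time-zero plates TCA-fixed. Drug given at five concentrations (10-fold or ½-log serial dilutions). Cold TCA fixation 60 min at 4 °C, SRB stain, Tris solubilization, A515. IC50 taken where [(Ti−Tz)/(C−Tz)]×100 = 50.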

MDA-MB-468 = test: Anticancer activity against human MDA-MB-468 cells after 48 hrs by SRB assay; conditions: MDA-MB-468, 48 h
K562 = test: Anticancer activity against human K562 cells after 48 hrs by SRB assay; conditions: K562, 48 h; procedure, shortened: as §1
HT-29 = test: Anticancer activity against human HT-29 cells after 48 hrs by SRB assay; conditions: HT-29, 48 h; procedure, shortened: as §1
UACC-257 = test: Anticancer activity against human UACC257 cells after 48 hrs by SRB assay; conditions: UACC-257, 48 h; procedure, shortened: as §2
T47D = test: Anticancer activity against human T47D cells after 48 hrs by SRB assay; procedure, shortened: as §2
MOLT-4 = test: Anticancer activity against human MOLT4 cells after 48 hrs by SRB assay; conditions: MOLT-4, 48 h
TK-10 = test: Anticancer activity against human TK10 cells after 48 hrs by SRB assay; conditions: TK-10, 48 h; procedure, shortened: as §2
RPMI-8226 = test: Anticancer activity against human RPMI8226 cells after 48 hrs by SRB assay; conditions: RPMI-8226, 48 h
COLO 205 = test: Anticancer activity against human COLO205 cells after 48 hrs by SRB assay; conditions: COLO 205, 48 h; procedure, shortened: as §1
SF-539 = test: Anticancer activity against human SF539 cells after 48 hrs by SRB assay; conditions: SF-539, 48 h
NCI-H460 = test: Anticancer activity against human NCI-H460 cells after 48 hrs by SRB assay; conditions: NCI-H460, 48 h
NCI-H322M = test: Anticancer activity against human NCI-H322M cells after 48 hrs by SRB assay
[2] = read-out: LC50 (the source's name)

With `COc1cccc(-c2nc3sccn3c2-c2ccnc(NCCNC(=O)Nc3cccc(C(F)(F)F)c3)n2)c1` the GI50 (NCI-H23) was 3.42 µM, the LC50 (50% lethal concentration) (NCI-H23) was > 100 µM and the TGI (NCI-H23) was 76.9 µM. The GI50 (KM12) was 3.36 µM, the TGI (KM12) was 10.1 µM and the CC50 (KM12; [2]) was 39.3 µM. For the same molecule, the GI50 (DU-145) was 5.13 µM, the TGI (DU-145) was 95.5 µM and the CC50 (DU-145; [2]) was > 100 µM. The GI50 (LOX IMVI) was 4.11 µM, the TGI (LOX IMVI) was > 100 µM and the CC50 (LOX IMVI; [2]) was > 100 µM. The GI50 (SF-295) was 2.8 µM, the TGI (SF-295) was 14.9 µM and the CC50 (SF-295; [2]) was > 100 µM. The GI50 (MDA-MB-435) was 2.95 µM, the TGI (MDA-MB-435) was 12.3 µM and the CC50 (MDA-MB-435; [2]) was > 100 µM. The GI50 (Malme-3M) was 3.86 µM, the TGI (Malme-3M) was 26.8 µM and the CC50 (Malme-3M; [2]) was > 100 µM. It also gave a GI50 (SK-MEL-5) of 4.27 µM, a TGI (SK-MEL-5) of 15.9 µM and a CC50 (SK-MEL-5; [2]) of 40.6 µM. For the same molecule, the GI50 (HCT-15) was 3.05 µM, the TGI (HCT-15) was 16.4 µM and the CC50 (HCT-15; [2]) was > 100 µM. For the same molecule, the GI50 (CCRF-CEM) was 8.43 µM, the TGI (CCRF-CEM) was > 100 µM and the CC50 (CCRF-CEM; [2]) was > 100 µM. The GI50 (HOP-62) was 6.71 µM, the LC50 (concentration killing 50% of starting cells) (HOP-62) was > 100 µM and the TGI (HOP-62) was 42.4 µM. The GI50 [1] was 3.15 µM, the TGI [1] was 29 µM and the CC50 [1, 2] was > 100 µM. For the same molecule, the GI50 (NCI/ADR-RES) was 3.45 µM, the TGI (NCI/ADR-RES) was > 100 µM and the CC50 (NCI/ADR-RES; [2]) was > 100 µM. The GI50 (CAKI-1) was 3.5 µM, the TGI (CAKI-1) was 10.3 µM and the CC50 (CAKI-1; [2]) was > 100 µM. For the same molecule, the GI50 (SF-268) was 4.59 µM, the TGI (SF-268) was 43.4 µM and the CC50 (SF-268; [2]) was > 100 µM. For the same molecule, the GI50 (M14) was 2.96 µM, the TGI (M14) was 8.48 µM and the CC50 (M14; [2]) was 29.2 µM. The GI50 (SN12C) was 4.03 µM, the TGI (SN12C) was 26.5 µM and the CC50 (SN12C; [2]) was > 100 µM. The GI50 (SR) was 3.75 µM, the TGI (SR) was 29.7 µM and the CC50 (SR; [2]) was > 100 µM. For the same molecule, the GI50 (MDA-MB-468) was 2.63 µM, the TGI (MDA-MB-468) was 10.4 µM and the CC50 (MDA-MB-468; [2]) was > 100 µM. For the same molecule, the GI50 (K562) was 3.48 µM, the TGI (K562) was > 100 µM and the CC50 (K562; [2]) was > 100 µM. The GI50 (HT-29) was 3.33 µM, the TGI (HT-29) was 14 µM and the CC50 (HT-29; [2]) was > 100 µM. For the same molecule, the GI50 (UACC-257) was 4.34 µM, the TGI (UACC-257) was 16.5 µM and the CC50 (UACC-257; [2]) was 65.9 µM. For the same molecule, the GI50 (T47D) was 3.77 µM, the TGI (T47D) was 13.8 µM and the CC50 (T47D; [2]) was 61 µM. For the same molecule, the GI50 (MOLT-4) was 3.27 µM, the TGI (MOLT-4) was 9.94 µM and the CC50 (MOLT-4; [2]) was > 100 µM. For the same molecule, the GI50 (TK-10) was 3.6 µM, the TGI (TK-10) was 18.8 µM and the CC50 (TK-10; [2]) was > 100 µM. The GI50 (RPMI-8226) was 1.92 µM, the LC50 (RPMI-8226) was > 100 µM and the TGI (RPMI-8226) was 5.11 µM. The GI50 (COLO 205) was 5.37 µM, the TGI (COLO 205) was 19.2 µM and the CC50 (COLO 205; [2]) was 58 µM. The GI50 (SF-539) was 3.83 µM, the TGI (SF-539) was 17.1 µM and the CC50 (SF-539; [2]) was 56.5 µM. For the same molecule, the GI50 (NCI-H460) was 2.94 µM, the LC50 (NCI-H460) was > 100 µM and the TGI (NCI-H460) was 14.4 µM. For the same molecule, the GI50 (NCI-H322M) was 7.23 µM, the TGI (NCI-H322M) was > 100 µM and the CC50 (NCI-H322M; [2]) was > 100 µM.
